Measurements as given in ChEMBL document CHEMBL4017535 (J Med Chem, 2017).

Assays:
[1] = Toxicity in iv dosed NOD.SCID mouse xenografted with gamma-irradiated human Kasumi-1 cells administered as […] for every 7 days; type: organism-based; conditions: in vivo
Method in brief: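 Kasumi-1 AML xenograft in mice; dosing intravenous once every 7 days at 8 mg/kg.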

Mus musculus = assay: Toxicity in NOD.SCID mouse assessed as maximum mean body weight loss at 8 mg/kg, iv qd for every 7 days (reference value: 9%); type: organism-based; conditions: in vivo, 168 h

SMILES: Nc1ncn([C@@H]2O[C@H](CO)[C@@H](O)[C@H]2O)c(=O)n1 [AZACITIDINE]
- MTD at 168 h [1]: 8 mg/kg
- Activity (Mus musculus): 1%
